# Screening results from PubChem.
# In the library only some 3.6% were active in any assay of this set; here they are far more common.
# MITF act: increases MITF-driven TRPM1 promoter luciferase signal; SK-MEL-5 TRPM1-promoter luciferase, 24 h; % of positive control, neutral wells = 0; 300,000 tested, 0.75% active; activation, % at 12.5 µM;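 active = mean activation of at least 80% with every replicate also reaching 80%; inconclusive = mean reaches 80% but some replicate falls short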;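 also: 0% = neutral control wells and 100% = parthenolide positive control wells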
# SR-BI HDL uptake: blocks mouse SR-BI lipid uptake from DiI-HDL | Q61009 | inhibition, % at 12.5 µM | 320,000 tested, 0.96% active | AID 488896 | ldlA[mSR-BI] CHO cells, DiI-HDL uptake fluorescence, 3 h;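 active = mean replicate inhibition of at least 70% and a set share of replicates each scoring 70 or more; inconclusive = meets just one of the two criteria; inactive = fails both criteria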;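 also: 0% = median of neutral control wells and 100% = median of positive control wells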
# Target sequence (Q61009 whole entry, looked up): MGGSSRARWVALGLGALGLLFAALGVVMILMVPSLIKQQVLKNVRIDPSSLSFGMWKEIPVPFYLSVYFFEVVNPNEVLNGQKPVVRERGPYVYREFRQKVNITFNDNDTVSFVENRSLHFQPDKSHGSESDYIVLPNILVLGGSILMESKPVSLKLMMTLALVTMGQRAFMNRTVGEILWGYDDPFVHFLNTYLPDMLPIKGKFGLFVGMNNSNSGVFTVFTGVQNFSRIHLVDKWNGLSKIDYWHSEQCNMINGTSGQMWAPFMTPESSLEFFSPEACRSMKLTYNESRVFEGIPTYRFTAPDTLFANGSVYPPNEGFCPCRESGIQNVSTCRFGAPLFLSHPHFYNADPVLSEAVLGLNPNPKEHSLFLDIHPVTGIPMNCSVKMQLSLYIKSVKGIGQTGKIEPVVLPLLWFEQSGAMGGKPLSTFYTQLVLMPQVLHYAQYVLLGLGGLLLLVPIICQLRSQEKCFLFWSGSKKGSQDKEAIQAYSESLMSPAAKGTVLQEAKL
# Wnt bcat act: activators of Wnt/beta-catenin signaling. Wnt/beta-catenin reporter cell assay, activator, plate reader. activation, % at 9.35 µM. 300,000 tested, 1.2% active; in the data active = activation above about 30%, passing the limit was not always enough; inconclusive = no clear call, values can overlap the other calls;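 also: 0% = neutral control wells and 100% = positive control wells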
# HSF-1 act: increases HSF-1 driven luciferase reporter signal | NIH3T3-HGL HSF-1 luciferase reporter, MG132, 8 h; 100% = twice DMSO control signal | activation, % at 9 µM | 300,000 tested, 1.7% active | AID 504408;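 active = mean replicate activation of at least 50% with a set share of replicates each reaching 50%; inconclusive = only one of those two conditions met; inactive = mean below 50% and too few replicates reaching it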;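 also: 0% = median of the neutral control wells and 100% = twice that signal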
# SR-BI uptake up: SR-BI HDL lipid transfer activation | CHO ldlA[mSR-BI] cells, DiI-HDL uptake fluorescence, 3 h; 100 = double the neutral-control signal | activation, % at 12.5 µM | 320,000 tested, 0.096% active;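 active = mean replicate activation of at least 60% and every replicate at or above 60%; inconclusive = mean or all-replicate condition met, but not both; inactive = mean below 60% and not all replicates reaching 60%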;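 also: 0% = median plate neutral-control signal and 100% = twice that signal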
#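 System: CHO ldlA[mSR-BI] cells / Medium: HEPES-buffered (25 mM, pH 7.4) F12 plus 0.5% BSA / Probe or stimulus: labelled HDL, 10 µg/mL / Doses: single compound concentration, delivered by pin transfer / Schedule: 3 h, 37 °C / Measured by: DiI fluorescence, bottom read / Measure: cell-associated DiI fluorescence as measure of HDL uptake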
# * hit, by the source's call; ? = inconclusive; . = no result shown.
SMILES,MITF act,SR-BI HDL uptake,Wnt bcat act,HSF-1 act,SR-BI uptake up
CCOc1ccc(Cl)cc1C1=CC(=O)C[C@H](c2ccc(OC)cc2)C1,-15.3,61.8,-15.1,.,-61.8
CCCCNC(=O)c1ccc2nc(CC)c(N(CC)CCN(C)C)n2c1,.,.,-3.5,.,.
CCc1ccccc1NC1Nc2cc(C)nn2S1 (stereo not given),-1.1,3.9,-3.0,17.8,-3.9
Cc1cc(C)n(/C(=C/N(C)C)C(=O)c2ccccc2)n1,6.4,-22.4,-0.5,0.5,22.4
CC(=O)c1sc(N/N=C\c2ccc(N(C)C)cc2)nc1C,.,9.1,24.5,30.3,-9.1
C=Cc1ccc(Cn2c(C)c(C(=O)NCc3ccccc3C(F)(F)F)sc2=O)cc1,.,.,-0.5,.,.
CCOc1ccc2nc(SCC(=O)N3CCCCCC3)c(C#N)cc2c1,.,64.9,.,-0.8,-64.9
Fc1ccc(-n2nnc(-c3ccccc3)n2)cc1,5.2,2.6,-1.2,-16.9,-2.6
Cc1ccc2cccc(OC(=O)c3cccnc3Oc3ccccc3)c2n1,.,.,-2.8,.,.
Cc1ccc(CNc2ccc3c(c2)ncn3C)cc1,79.1,-6.9,41.5*,6.9,6.9
CSc1ccccc1OCc1cc(C(=O)N(C)Cc2nonc2C)no1,150.5*,55.7,20.9,21.8,-55.7
CCCCCc1cc(=O)oc2c(C(CCN3CCCC(C)C3)c3cc(OC)c(OC)c(OC)c3)c(OC)cc(OC)c12 (stereo not given),-71.6,-24.1,.,-8.5,24.1
O=C(CSc1nn(-c2ccc(Cl)cc2)c(=S)s1)N1CCN(C(=O)c2ccco2)CC1,-3.7,84.4*,.,0.8,-84.4
CCCCNC(=S)N(Cc1ccco1)Cc1cc2cc3c(cc2[nH]c1=O)OCCO3,4.0,-23.9,.,155.8*,23.9
COc1cccc(-c2cccc3c4c([nH]c23)[C@@H]2C[C@H]3[C@@H](C(=O)N2CC4)[C@H](C)ON3C)c1,.,.,-7.4,.,.
O=C(c1ccc(F)cc1)c1ccc(N2CCCCC2)cc1,103.0*,13.7,39.8*,63.9*,-13.7
C#CCNC(=O)C[C@@H]1C[C@@]2(C(=O)OC)CC(C)(C)CC=C2N(CCCCCCCC)C1=O,.,.,-3.6,.,.
COc1cc(/C=N/NC(=O)c2cccc([N+](=O)[O-])c2)ccc1OCc1ccc(C)cc1,69.0,52.2,?,68.4*,-52.2
O=C(Nc1ccccc1)c1cn(CCBr)cn1,.,-24.9,50.4*,20.1,24.9
O=C1CC(c2ccco2)CC2=C1C=Nc1ccccc1N2 (stereo not given),-4.5,13.6,44.8*,11.3,-13.6
CCn1cnc2cc(NC(=O)c3ccc(C)cc3)ccc21,47.3,-2.9,14.8,23.4,2.9
Cc1cc(C)c2c(N)c(C(=O)Nc3ccc(F)cc3)sc2n1,52.2,57.5,51.0*,37.6,-57.5
Cc1cc(O)cc(=O)n1-c1ccc(Cl)c(C(F)(F)F)c1,.,.,-4.7,.,.
Cc1cc(C)c(C(=O)COC(=O)c2ccc(NC(=O)CC#N)cc2)cc1C,6.8,75.2*,13.7,-2.1,-75.2
COc1ccc(-n2cnc3c(N)nc(N)nc32)cc1,10.4,-14.0,0.0,.,14.0
SMILES,MITF act,SR-BI HDL uptake,Wnt bcat act,HSF-1 act,SR-BI uptake up
CC(C)(C)NC(=O)C(c1ccc(C(F)(F)F)cc1)n1c(=O)c(-c2cc3ccccc3[nH]2)nc2ccccc21 (stereo not given),.,.,-16.2,.,.
CCCc1cc(=O)oc2cc(OCC(=O)N3CCN(C(=O)C4COc5ccccc5O4)CC3)ccc12 (stereo not given),-3.6,86.8*,-5.6,-0.5,-86.8
O=C(O)c1ccccc1-c1nc2ccccc2[nH]1,13.8,-29.5,4.1,60.0*,29.5
Cc1ccc(-n2nnc(-c3cccnc3Cl)n2)cc1,61.2,-1.3,31.5*,69.8*,1.3
CN(C)c1ccc(C(=O)n2nnc3ccccc32)cc1,4.2,-28.3,0.7,56.1*,28.3
CCOc1cc(C2NN=C(c3ccccc3)S2)ccc1OCc1ccccc1Cl (stereo not given),50.3,57.0,.,53.4*,-57.0
O=C(CSc1nc(-c2ccccc2)ns1)N1CCOCC1,51.1,2.0,12.1,38.8,-2.0
O=[N+]([O-])c1cccc(-c2ccc(C(=S)N3CCOCC3)o2)c1,22.8,59.7,-3.1,79.4*,-59.7
Cc1ccc(C(=O)Nc2ccc3nc(C)sc3c2)o1,.,.,4.1,.,.
CC1CC[C@@]2(OC1)O[C@H]1CC3[C@@H]4C[C@@H](O)[C@@]5(O)C[C@@H](O)[C@H](O)C[C@]5(C)[C@H]4CC[C@]3(C)[C@H]1[C@@H]2C (stereo not given in full),-7.4,-68.8,0.6,-8.6,68.8*
COc1cc(CNC(=O)c2cc(-c3cc(OC)ccc3Cl)n[nH]2)cc(OC)c1,.,.,-0.1,.,.
C[C@@H]1CN([C@@H](C)CO)C(=O)CCCn2cc(nn2)CO[C@H]1CN(C)C(=O)Nc1cccc(C(F)(F)F)c1,.,.,-1.1,.,.
CCn1c(CSCc2ccc(C)cc2)n[nH]c1=S,-8.7,-5.6,0.2,-9.0,5.6
Cc1ccc(Nc2nnc(SCC(=O)Nc3cccc(S(=O)(=O)NC4=NCCCCC4)c3)s2)cc1,23.4,-0.9,0.6,85.7*,0.9
CC(C)N(Cc1ccccc1)S(=O)(=O)c1n[nH]c(C(C)(C)C)n1,.,.,-3.6,.,.
Cc1ccc(CN2CC(N3CCC[C@@H]3C)CS2(=O)=O)cc1 (stereo not given in full),.,.,-3.0,.,.
CCc1ccc(NC(=S)NC(=O)CC(C)C)cc1,50.7,0.8,61.0*,32.0,-0.8
O=C(Nc1ccc2c(c1)OCO2)c1cc(-c2ccc(O)cc2)on1,77.5,28.6,21.0,37.7,-28.6
CC(=O)Oc1ccc(C(=O)Nc2cccc(C(=O)c3ccc(C)c(C)c3)c2)cc1,1.4,84.0*,-0.3,8.4,-84.0
O=C(c1ccccc1)N1CCN(C(=O)c2ccccc2Br)CC1,.,23.8,-5.3,-9.8,-23.8
Cc1ccsc1/C=C1\CCC(C2CCCC2)C1=O (stereo not given),75.5,.,46.6*,45.5,.
Cc1ccc(-c2nn(-c3ccccc3)cc2C=O)o1,22.3,19.8,45.5*,31.6,-19.8
Cc1ccc(S(=O)(=O)N2[C@H](CC(=O)c3cccc4ccccc34)OC[C@@H]2C(C)C)cc1,.,.,-3.0,.,.
Cc1cc(N2CCN(C(C(=O)NC3CCCC3)c3ccc(F)cc3)CC2)c2ccccc2n1 (stereo not given),.,.,-0.6,.,.
CCn1c(SCC(=O)N2CCOCC2)nc2oc3c(Cl)cc(Cl)cc3c(=O)c2c1=O,.,.,.,121.2*,.
CC(C)c1ccc(NC(=O)C2Cc3c(-c4ccc(Cl)cc4)ccnc3O2)cc1 (stereo not given),.,.,-2.8,.,.
CCOc1ccc(-c2ccc(C=O)o2)c([N+](=O)[O-])c1,9.9,6.3,9.5,109.0*,-6.3
